ChEMBL document CHEMBL1154044, “5-Nitro-2-furyl derivative actives against Trypanosoma cruzi: preliminary in vivo studies” (Eur J Med Chem, 2009)

Key:
Mus musculus [1] = assay: Toxicity in CD1 mouse heart at 450 mg/kg, po after 3 days by histological study; format: organism-based; parameters: dose 450 mg/kg, route oral; conditions: in vivo, 72 h
Outline: (§1)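 Healthy female CD1 mice (20–22 g), 5–7 per group, given a single oral (intragastric) or i.p. dose in saline:Tween 80 (4:1) vehicle. Sacrificed on day 3 after ether anaesthesia. Organs fixed in 10% aqueous formalin for histology. Scored against untreated animals from no change to +++ (many changes).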

Mus musculus [2] = assay: Toxicity in CD1 mouse heart at 300 mg/kg, ip after 3 days by histological study; format: organism-based; parameters: dose 300 mg/kg, route intraperitoneal; conditions: in vivo, 72 h; outline: as §1
Mus musculus [3] = assay: Toxicity in CD1 mouse lung at 450 mg/kg, po after 3 days by histological study; format: organism-based; parameters: dose 450 mg/kg, route oral; conditions: in vivo, 72 h; outline: as §1
Mus musculus [4] = assay: Toxicity in CD1 mouse lung at 300 mg/kg, ip after 3 days by histological study; format: organism-based; parameters: dose 300 mg/kg, route intraperitoneal; conditions: in vivo, 72 h; outline: as §1
Mus musculus [5] = assay: Toxicity in CD1 mouse brain at 450 mg/kg, po after 3 days by histological study; format: organism-based; parameters: dose 450 mg/kg, route oral; conditions: in vivo, 72 h; outline: as §1
Mus musculus [6] = assay: Toxicity in CD1 mouse brain at 300 mg/kg, ip after 3 days by histological study; format: organism-based; parameters: dose 300 mg/kg, route intraperitoneal; conditions: in vivo, 72 h; outline: as §1
Trypanosoma cruzi = assay: Growth inhibition of Trypanosoma cruzi Tulahuen 2 epimastigote at 5 uM after 5 days; format: functional; conditions: Trypanosoma cruzi, Tulahuen 2, 120 h; read-out: GI
Mus musculus [7] = assay: Toxicity in CD1 mouse assessed as decrease in weight respect to day zero at 450 mg/kg, po after 3 days; format: organism-based; parameters: dose 450 mg/kg, route oral; scale not given: the % may be the effect or the level left; conditions: in vivo, 72 h
Outline: (§2)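 Healthy 2-month-old female CD1 mice (20–22 g, 5–7 per group) received one dose. Oral doses of 450 or 300 mg/kg were given by intragastric syringe; i.p. doses of 300 or 150 mg/kg by injection. Drugs were suspended in saline:Tween 80 (4:1), and a vehicle-only control was included. Mice were weighed and observed daily for 3 days. Weight change is expressed as percent relative to day zero.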

Mus musculus [8] = assay: Toxicity in CD1 mouse assessed as survival at 450 mg/kg, po after 3 days; format: organism-based; parameters: dose 450 mg/kg, route oral; conditions: in vivo, 72 h
Outline: (§3)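 Healthy 2-month-old female CD1 mice (20–22 g), groups of 5–7, given one oral dose by intragastric syringe or one i.p. injection. Compound suspended in saline:Tween 80 (4:1) with sonication just before dosing; vehicle-treated controls included. Weighed and observed daily over 3 days for skin, physical aspect, activity and faeces; survival recorded at day 3.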

Mus musculus [9] = assay: Toxicity in CD1 mouse assessed as increase in weight respect to day zero at 300 mg/kg, ip after 3 days; format: organism-based; parameters: dose 300 mg/kg, route intraperitoneal; conditions: in vivo, 72 h; outline: as §2
Mus musculus [10] = assay: Toxicity in CD1 mouse assessed as survival at 300 mg/kg, ip after 3 days; format: organism-based; parameters: dose 300 mg/kg, route intraperitoneal; conditions: in vivo, 72 h; outline: as §3
Mus musculus [11] = assay: Toxicity in CD1 mouse assessed as leukocyte level at 450 mg/kg, po after 3 days; format: organism-based; parameters: dose 450 mg/kg, route oral; conditions: in vivo, 72 h
Outline: (§4)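 Healthy female CD1 mice (5–7 per group) received a single oral dose of 450 mg/kg or an i.p. dose of 300 mg/kg, with vehicle controls. On day 3 they were sacrificed under ether anaesthesia. Blood was drawn from the subclavian artery and kept at 0 °C in EDTA or heparin. Leukocytes, haemoglobin, haematocrit, GPT and GOT were measured within 24 h and compared with normal ranges.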

Mus musculus [12] = assay: Toxicity in CD1 mouse assessed as leukocyte level at 300 mg/kg, ip after 3 days; format: organism-based; parameters: dose 300 mg/kg, route intraperitoneal; conditions: in vivo, 72 h; outline: as §4
Mus musculus [13] = assay: Toxicity in CD1 mouse assessed as haemoglobin level at 450 mg/kg, po after 3 days; format: organism-based; parameters: dose 450 mg/kg, route oral; conditions: in vivo, 72 h; outline: as §4
Mus musculus [14] = assay: Toxicity in CD1 mouse assessed as haemoglobin level at 300 mg/kg, ip after 3 days; format: organism-based; parameters: dose 300 mg/kg, route intraperitoneal; conditions: in vivo, 72 h; outline: as §4
Mus musculus [15] = assay: Toxicity in CD1 mouse assessed as hematocrite level at 450 mg/kg, po after 3 days; format: organism-based; parameters: dose 450 mg/kg, route oral; conditions: in vivo, 72 h; outline: as §4
Mus musculus [16] = assay: Toxicity in CD1 mouse assessed as glutamic-pyruvate transaminase level at 450 mg/kg, po after 3 days; format: organism-based; parameters: dose 450 mg/kg, route oral; conditions: in vivo, 72 h; outline: as §4
Mus musculus [17] = assay: Toxicity in CD1 mouse assessed as glutamic-pyruvate transaminase level at 300 mg/kg, ip after 3 days; format: organism-based; parameters: dose 300 mg/kg, route intraperitoneal; conditions: in vivo, 72 h; outline: as §4
Mus musculus [18] = assay: Toxicity in CD1 mouse assessed as glutamic-oxalacetate transaminase level at 450 mg/kg, po after 3 days; format: organism-based; parameters: dose 450 mg/kg, route oral; conditions: in vivo, 72 h; outline: as §4
Mus musculus [19] = assay: Toxicity in CD1 mouse liver at 300 mg/kg, ip after 3 days by histological study; format: organism-based; parameters: dose 300 mg/kg, route intraperitoneal; conditions: in vivo, 72 h; outline: as §1
Mus musculus [20] = assay: Toxicity in CD1 mouse assessed as glutamic-oxalacetate transaminase level at 300 mg/kg, ip after 3 days; format: organism-based; parameters: dose 300 mg/kg, route intraperitoneal; conditions: in vivo, 72 h; outline: as §4
Mus musculus [21] = assay: Toxicity in CD1 mouse liver at 450 mg/kg, po after 3 days by histological study; format: organism-based; parameters: dose 450 mg/kg, route oral; conditions: in vivo, 72 h; outline: as §1
Mus musculus [22] = assay: Toxicity in CD1 mouse intestine at 450 mg/kg, po after 3 days by histological study; format: organism-based; parameters: dose 450 mg/kg, route oral; conditions: in vivo, 72 h; outline: as §1
Mus musculus [23] = assay: Toxicity in CD1 mouse intestine at 300 mg/kg, ip after 3 days by histological study; format: organism-based; parameters: dose 300 mg/kg, route intraperitoneal; conditions: in vivo, 72 h; outline: as §1
Mus musculus [24] = assay: Toxicity in CD1 mouse kidney at 450 mg/kg, po after 3 days by histological study; format: organism-based; parameters: dose 450 mg/kg, route oral; conditions: in vivo, 72 h; outline: as §1
Mus musculus [25] = assay: Toxicity in CD1 mouse kidney at 300 mg/kg, ip after 3 days by histological study; format: organism-based; parameters: dose 300 mg/kg, route intraperitoneal; conditions: in vivo, 72 h; outline: as §1
Mus musculus [26] = assay: Toxicity in CD1 mouse assessed as hematocrite level at 300 mg/kg, ip after 3 days; format: organism-based; parameters: dose 300 mg/kg, route intraperitoneal; conditions: in vivo, 72 h; outline: as §4

SMILES	Activity (Mus musculus [1])	Activity (Mus musculus [2])	Activity (Mus musculus [3])	Activity (Mus musculus [4])	Activity (Mus musculus [5])	Activity (Mus musculus [6])	inhibition of growth at 5 µM (Trypanosoma cruzi) [%]	Activity (Mus musculus [7]) [%]	Activity (Mus musculus [8])	Activity (Mus musculus [9]) [%]	Activity (Mus musculus [10])	Activity (Mus musculus [11]) [µL⁻¹]	Activity (Mus musculus [12]) [µL⁻¹]	Activity (Mus musculus [13]) [g/dL]	Activity (Mus musculus [14]) [g/dL]	Activity (Mus musculus [16]) [IU/L]	Activity (Mus musculus [17]) [IU/L]	Activity (Mus musculus [18]) [IU/L]	Activity (Mus musculus [19])	Activity (Mus musculus [20]) [IU/L]	further results
CCCCCCCOC(=O)N/N=C/C=C/c1ccc([N+](=O)[O-])o1	Non-toxic	Non-toxic	Non-toxic	Non-toxic	Non-toxic	Non-toxic	90	0	Non-toxic	4	Non-toxic	9010	11100	13.4	14.2	62.7	46.1	139	Toxic	77.7	Activity (Mus musculus [15]): 39.4%; Activity (Mus musculus [21]): Toxic; Activity (Mus musculus [22]): Non-toxic; Activity (Mus musculus [23]): Non-toxic; Activity (Mus musculus [24]): Non-toxic; Activity (Mus musculus [25]): Non-toxic
CCCCCCNC(=O)/C=C/c1ccc([N+](=O)[O-])o1	Toxic	Toxic	Toxic	Toxic	Non-toxic	Non-toxic	82	0	Non-toxic	2	Non-toxic	86000	12100	11.5	11.3	22.7	52.8	69.8	Toxic	129	Activity (Mus musculus [15]): 30.4%; Activity (Mus musculus [21]): Toxic; Activity (Mus musculus [22]): Non-toxic; Activity (Mus musculus [23]): Non-toxic; Activity (Mus musculus [24]): Non-toxic; Activity (Mus musculus [25]): Non-toxic
CCCCOC(=O)N/N=C/C=C/c1ccc([N+](=O)[O-])o1	Non-toxic	Non-toxic	Non-toxic	Non-toxic	Non-toxic	Non-toxic	87	2	Non-toxic	2	Non-toxic	26600	31800	13.5	11.8	22.6	17	72	Toxic	76.5	Activity (Mus musculus [26]): 37.2%; Activity (Mus musculus [21]): Toxic; Activity (Mus musculus [22]): Non-toxic; Activity (Mus musculus [23]): Non-toxic; Activity (Mus musculus [24]): Non-toxic; Activity (Mus musculus [25]): Non-toxic
